Assays:
Format in all cases: functional
Ovis aries [1] = assay: Activity against adult gastrointestinal helminths of experimentally infected sheep on oral administration of Trichostrongylus axei at 3.0 mg/kg.
Procedure, shortened: (§1)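 Sheep were given the compound orally, each at one dose, with concurrent experimental infections of six adult gastrointestinal nematode species. Efficacy against adult worms was recorded as a categorical score for each species.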

Ovis aries [2] = assay: Activity against adult gastrointestinal helminths of experimentally infected sheep on oral administration of Trichostrongylus colubriformis at 3.0 mg/kg.
Procedure, shortened: (§2)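 Sheep were given the compound orally, each at one dose, with experimental infections of six gastrointestinal nematode species. The Haemonchus contortus and Trichostrongylus colubriformis strains were benzimidazole-resistant. Efficacy against adult worms was recorded as a categorical score.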

Ovis aries [3] = assay: Activity against adult gastrointestinal helminths of experimentally infected sheep on oral administration of Cooperia species at 3.0 mg/kg; 50-74; procedure, shortened: as §1
Ovis aries [4] = assay: Activity against adult gastrointestinal helminths of experimentally infected sheep on oral administration of Oesophagostomum columbianum at 3.0 mg/kg.; procedure, shortened: as §1
Ovis aries [5] = assay: Activity against adult gastrointestinal helminths of experimentally infected sheep on oral administration of Ostertagia circumcincta at 3.0 mg/kg; 75-90; procedure, shortened: as §1
Ovis aries [6] = assay: Activity against adult gastrointestinal helminths of experimentally infected sheep on oral administration of Haemonchus contortus at 3.0 mg/kg; 50-74; procedure, shortened: as §2
Ovis aries [7] = assay: Activity against adult gastrointestinal helminths of experimentally infected sheep on oral administration of Trichostrongylus colubriformis at 0.2 mg/kg.; procedure, shortened: as §2
Ovis aries [8] = assay: Activity against adult gastrointestinal helminths of experimentally infected sheep on oral administration of Ostertagia circumcincta at 0.2 mg/kg.; procedure, shortened: as §1
Ovis aries [9] = assay: Activity against adult gastrointestinal helminths of experimentally infected sheep on oral administration of Trichostrongylus axei at 0.2 mg/kg; 50-74; procedure, shortened: as §1
Ovis aries [10] = assay: Activity against adult gastrointestinal helminths of experimentally infected sheep on oral administration of Haemonchus contortus at 0.2 mg/kg.; procedure, shortened: as §2
Ovis aries [11] = assay: Activity against adult gastrointestinal helminths of experimentally infected sheep on oral administration of Oesophagostomum columbianum at 0.2 mg/kg.; procedure, shortened: as §1
Ovis aries [12] = assay: Activity against adult gastrointestinal helminths of experimentally infected sheep on oral administration of Cooperia species at 0.2 mg/kg.; procedure, shortened: as §1
Ovis aries [13] = assay: Activity against adult gastrointestinal helminths of experimentally infected sheep on oral administration of Oesophagostomum columbianum at 0.3 mg/kg.; procedure, shortened: as §1
Ovis aries [14] = assay: Activity against adult gastrointestinal helminths of experimentally infected sheep on oral administration of Cooperia species at 0.3 mg/kg; 75-90; procedure, shortened: as §1
Ovis aries [15] = assay: Activity against adult gastrointestinal helminths of experimentally infected sheep on oral administration of Haemonchus contortus at 0.3 mg/kg.; procedure, shortened: as §2
Ovis aries [16] = assay: Activity against adult gastrointestinal helminths of experimentally infected sheep on oral administration of Ostertagia circumcincta at 0.3 mg/kg.; procedure, shortened: as §1
Ovis aries [17] = assay: Activity against adult gastrointestinal helminths of experimentally infected sheep on oral administration of Trichostrongylus axei at 0.3 mg/kg.; procedure, shortened: as §1
Ovis aries [18] = assay: Activity against adult gastrointestinal helminths of experimentally infected sheep on oral administration of Trichostrongylus colubriformis at 0.3 mg/kg.; procedure, shortened: as §2
Ovis aries [19] = assay: Activity against adult gastrointestinal helminths of experimentally infected sheep on oral administration of Ostertagia circumcincta at 0.3 mg/kg; 75-90; procedure, shortened: as §1
Ovis aries [20] = assay: Activity against adult gastrointestinal helminths of experimentally infected sheep on oral administration of Cooperia species at 0.3 mg/kg.; procedure, shortened: as §1
Ovis aries [21] = assay: Activity against adult gastrointestinal helminths of experimentally infected sheep on oral administration of Trichostrongylus colubriformis at 0.3 mg/kg; 50-74; procedure, shortened: as §2
Ovis aries [22] = assay: Activity against adult gastrointestinal helminths of experimentally infected sheep on oral administration of Ostertagia circumcincta at 0.05 mg/kg.
Ovis aries [23] = assay: Activity against adult gastrointestinal helminths of experimentally infected sheep on oral administration of Haemonchus contortus at 0.05 mg/kg.
Procedure, shortened: (§3)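 Sheep were experimentally infected with benzimidazole-resistant isolates of this species among six gastrointestinal helminths and dosed orally. Efficacy against the adult worms was scored per species.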

Ovis aries [24] = assay: Activity against adult gastrointestinal helminths of experimentally infected sheep on oral administration of Cooperia species at 0.05 mg/kg.
Ovis aries [25] = assay: Activity against adult gastrointestinal helminths of experimentally infected sheep on oral administration of Trichostrongylus colubriformis at 0.05 mg/kg.; procedure, shortened: as §3
Ovis aries [26] = assay: Activity against adult gastrointestinal helminths of experimentally infected sheep on oral administration of Trichostrongylus axei at 0.05 mg/kg.
Ovis aries [27] = assay: Activity against adult gastrointestinal helminths of experimentally infected sheep on oral administration of Oesophagostomum columbianum at 0.05 mg/kg.
Ovis aries [28] = assay: Activity against adult gastrointestinal helminths of experimentally infected sheep on oral administration of Ostertagia circumcincta at 0.1 mg/kg; 75-90; procedure, shortened: as §1
Ovis aries [29] = assay: Activity against adult gastrointestinal helminths of experimentally infected sheep on oral administration of Cooperia species at 0.1 mg/kg; 75-90; procedure, shortened: as §1
Ovis aries [30] = assay: Activity against adult gastrointestinal helminths of experimentally infected sheep on oral administration of Trichostrongylus colubriformis at 0.1 mg/kg.; procedure, shortened: as §2
Ovis aries [31] = assay: Activity against adult gastrointestinal helminths of experimentally infected sheep on oral administration of Haemonchus contortus at 0.1 mg/kg; 75-90; procedure, shortened: as §2
Ovis aries [32] = assay: Activity against adult gastrointestinal helminths of experimentally infected sheep on oral administration of Oesophagostomum columbianum at 0.1 mg/kg.; procedure, shortened: as §1
Ovis aries [33] = assay: Activity against adult gastrointestinal helminths of experimentally infected sheep on oral administration of Trichostrongylus axei at 0.1 mg/kg.; procedure, shortened: as §1
Ovis aries [34] = assay: Activity against adult gastrointestinal helminths of experimentally infected sheep on oral administration of Cooperia species at 0.1 mg/kg.; procedure, shortened: as §1
Ovis aries [35] = assay: Activity against adult gastrointestinal helminths of experimentally infected sheep on oral administration of Ostertagia circumcincta at 0.1 mg/kg.; procedure, shortened: as §1
Ovis aries [36] = assay: Activity against adult gastrointestinal helminths of experimentally infected sheep on oral administration of Haemonchus contortus at 0.1 mg/kg.; procedure, shortened: as §2
Ovis aries [37] = assay: Activity against adult gastrointestinal helminths of experimentally infected sheep on oral administration of Ostertagia circumcincta at 0.15 mg/kg; 75-90; procedure, shortened: as §1
Ovis aries [38] = assay: Activity against adult gastrointestinal helminths of experimentally infected sheep on oral administration of Cooperia species at 0.15 mg/kg.; procedure, shortened: as §1
Ovis aries [39] = assay: Activity against adult gastrointestinal helminths of experimentally infected sheep on oral administration of Oesophagostomum columbianum at 0.15 mg/kg.; procedure, shortened: as §1
Ovis aries [40] = assay: Activity against adult gastrointestinal helminths of experimentally infected sheep on oral administration of Trichostrongylus colubriformis at 0.15 mg/kg.; procedure, shortened: as §2
Ovis aries [41] = assay: Activity against adult gastrointestinal helminths of experimentally infected sheep on oral administration of Trichostrongylus axei at 0.15 mg/kg.; procedure, shortened: as §1
Ovis aries [42] = assay: Activity against adult gastrointestinal helminths of experimentally infected sheep on oral administration of Haemonchus contortus at 0.15 mg/kg 75-90; procedure, shortened: as §2
Ovis aries [43] = assay: Activity against adult gastrointestinal helminths of experimentally infected sheep on oral administration of Trichostrongylus axei at 0.2 mg/kg.; procedure, shortened: as §1

## CC1=C[C@H]2C(=O)O[C@H]3C[C@@H](C/C=C(\C)[C@@H](O)[C@@H](C)/C=C/C=C4\CO[C@H]([C@@H]1O)[C@@]42O)O[C@@]1(CC[C@H](C)[C@@H](C(C)C)O1)C3
Ovis aries [1]
  Efficacy: >90%
Ovis aries [2]
  Efficacy: >90%
Ovis aries [3]
  Efficacy: 50%
Ovis aries [4]
  Efficacy: >90%
Ovis aries [5]
  Efficacy: 75%
Ovis aries [6]
  Efficacy: 50%

## CO[C@H]1C[C@H](O[C@H]2[C@H](C)O[C@@H](O[C@@H]3/C(C)=C/C[C@@H]4C[C@@H](C[C@]5(CC[C@H](C)[C@@H](C(C)C)O5)O4)OC(=O)[C@@H]4CC(C)[C@@H](O)[C@H]5OC/C(=C\C=C\[C@@H]3C)[C@]54O)C[C@@H]2OC)O[C@@H](C)[C@@H]1O (stereo not given in full)
Ovis aries [7]
  Efficacy: <50%
Ovis aries [8]
  Efficacy: <50%
Ovis aries [9]
  Efficacy: 50%
Ovis aries [10]
  Efficacy: <50%
Ovis aries [11]
  Efficacy: >90%
Ovis aries [12]
  Efficacy: <50%

## CO[C@H]1C[C@H](O[C@@H]2/C(C)=C/C[C@@H]3C[C@@H](C[C@]4(CC[C@H](C)[C@@H](C(C)C)O4)O3)OC(=O)[C@@H]3C=C(C)[C@@H](O)[C@H]4OC/C(=C\C=C\[C@@H]2C)[C@]43O)O[C@@H](C)[C@@H]1O
Ovis aries [13]
  Efficacy: >90%
Ovis aries [14]
  Efficacy: 75%
Ovis aries [15]
  Efficacy: >90%
Ovis aries [16]
  Efficacy: >90%
Ovis aries [17]
  Efficacy: >90%
Ovis aries [18]
  Efficacy: >90%

## CC[C@H](C)[C@H]1O[C@]2(CC[C@@H]1C)C[C@@H]1C[C@@H](C/C=C(\C)[C@@H](O[C@H]3C[C@H](OC)[C@@H](O[C@H]4C[C@H](OC)[C@@H](O)[C@H](C)O4)[C@H](C)O3)[C@@H](C)/C=C/C=C3\CO[C@@H]4[C@H](OC)C(C)=C[C@@H](C(=O)O1)[C@]34O)O2
Ovis aries [13]
  Efficacy: >90%
Ovis aries [19]
  Efficacy: 75%
Ovis aries [15]
  Efficacy: >90%
Ovis aries [17]
  Efficacy: <50%
Ovis aries [20]
  Efficacy: <50%
Ovis aries [21]
  Efficacy: 50%

## CC[C@H](C)[C@H]1O[C@]2(C=C[C@@H]1C)C[C@@H]1C[C@@H](C/C=C(\C)[C@@H](O[C@H]3C[C@H](OC)[C@@H](O[C@H]4C[C@H](OC)[C@@H](O)[C@H](C)O4)[C@H](C)O3)[C@@H](C)/C=C/C=C3\CO[C@@H]4[C@H](O)C(C)=C[C@@H](C(=O)O1)[C@]34O)O2 [ABAMECTIN COMPONENT B1A]
Ovis aries [22]
  Efficacy: >90%
Ovis aries [23]
  Efficacy: >90%
Ovis aries [24]
  Efficacy: >90%
Ovis aries [25]
  Efficacy: >90%
Ovis aries [26]
  Efficacy: >90%
Ovis aries [27]
  Efficacy: >90%

## CC[C@H](C)[C@H]1O[C@]2(C=C[C@@H]1C)C[C@@H]1C[C@@H](C/C=C(\C)[C@@H](OC3CC(OC)C(OC4CC(OC)C(O)C(C)O4)C(C)O3)[C@@H](C)/C=C/C=C3\CO[C@@H]4[C@H](OC)C(C)=C[C@@H](C(=O)O1)[C@]34O)O2 (stereo not given in full) [AVERMECTIN A1]
Ovis aries [28]
  Efficacy: 75%
Ovis aries [29]
  Efficacy: 75%
Ovis aries [30]
  Efficacy: <50%
Ovis aries [31]
  Efficacy: 75%
Ovis aries [32]
  Efficacy: <50%
Ovis aries [33]
  Efficacy: <50%

## CC[C@H](C)[C@H]1O[C@]2(CC(O)[C@@H]1C)C[C@@H]1C[C@@H](C/C=C(\C)[C@@H](OC3CC(OC)C(OC4CC(OC)C(O)C(C)O4)C(C)O3)[C@@H](C)/C=C/C=C3\CO[C@@H]4[C@H](OC)C(C)=C[C@@H](C(=O)O1)[C@]34O)O2 (stereo not given in full) [AVERMECTIN A2]
Ovis aries [34]
  Efficacy: <50%
Ovis aries [30]
  Efficacy: >90%
Ovis aries [32]
  Efficacy: >90%
Ovis aries [35]
  Efficacy: >90%
Ovis aries [33]
  Efficacy: >90%
Ovis aries [36]
  Efficacy: >90%

## COC1CC(O[C@@H]2/C(C)=C/C[C@@H]3C[C@@H](C[C@]4(C=C[C@H](C)[C@@H](C(C)C)O4)O3)OC(=O)[C@@H]3C=C(C)[C@@H](O)[C@H]4OC/C(=C\C=C\[C@@H]2C)[C@]43O)OC(C)C1O (stereo not given in full) [AVERMECTIN B1 MONOSACCHARIDE]
Ovis aries [37]
  Efficacy: 75%
Ovis aries [38]
  Efficacy: >90%
Ovis aries [39]
  Efficacy: <50%
Ovis aries [40]
  Efficacy: >90%
Ovis aries [41]
  Efficacy: >90%
Ovis aries [42]
  Efficacy: 75%

## COC1CC(O[C@@H]2/C(C)=C/C[C@@H]3C[C@@H](C[C@]4(CC(O)[C@H](C)[C@@H](C(C)C)O4)O3)OC(=O)[C@@H]3C=C(C)[C@@H](O)[C@H]4OC/C(=C\C=C\[C@@H]2C)[C@]43O)OC(C)C1O (stereo not given in full) [AVERMECTIN B2 MONOSACCHARIDE]
Ovis aries [7]
  Efficacy: >90%
Ovis aries [8]
  Efficacy: 50%
Ovis aries [10]
  Efficacy: 50%
Ovis aries [43]
  Efficacy: >90%
Ovis aries [11]
  Efficacy: >90%
Ovis aries [12]
  Efficacy: >90%

## COC1CC(OC2C(C)OC(O[C@@H]3/C(C)=C/C[C@@H]4C[C@@H](C[C@]5(CC(O)[C@H](C)[C@@H](C(C)C)O5)O4)OC(=O)[C@@H]4C=C(C)[C@@H](O)[C@H]5OC/C(=C\C=C\[C@@H]3C)[C@]54O)CC2OC)OC(C)C1O (stereo not given in full) [AVERMECTIN B2]
Ovis aries [34]
  Efficacy: >90%
Ovis aries [30]
  Efficacy: >90%
Ovis aries [32]
  Efficacy: >90%
Ovis aries [35]
  Efficacy: >90%
Ovis aries [33]
  Efficacy: >90%
Ovis aries [36]
  Efficacy: <50%

From ChEMBL document CHEMBL1121612, “Ivermectin, a new broad-spectrum antiparasitic agent” (1980)
